Counter-ions that a name gives are not always drawn.
Legend:
Assay type in all cases: functional, cell-based
HT-29 = experiment: Cytotoxicity against human HT-29 cells after 72 hrs by SRB assay; conditions: HT-29, 72 h
In short: (§1)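 Adherent cells plated 24 h before treatment and exposed continuously to compound at 100, 10, 1 and 0.1 µM for 72 h. Cells were then fixed and stained with sulforhodamine B, and IC50 was determined. Amrubicin hydrochloride served as the positive control.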

A549 = experiment: Cytotoxicity against human A549 cells after 72 hrs by SRB assay; conditions: A549, 72 h; in short: as §1
K562 = experiment: Cytotoxicity against human K562 cells after 72 hrs by SRB assay; conditions: K562, 72 h

Structure (SMILES) | IC50 (HT-29) [µM] | IC50 (A549) [µM] | IC50 (K562) [µM]
CC(=O)[C@]1(N)Cc2c(O)c3c(c(O)c2[C@@H](O[C@H]2C[C@H](O)[C@H](O)CO2)C1)C(=O)c1ccccc1C3=O [AMRUBICIN HYDROCHLORIDE] | 4.57 | 0.94 | 1.2
CC1=C[C@@H]2O[C@]34O[C@@]5(CC[C@]6(C)C(=O)[C@](C)(O)[C@]2(OC1=O)[C@H]36)C[C@]12OC(=O)C[C@H]1O[C@@](C)(CO)[C@@H]2CC[C@@]5(O)C4=O [SCHISANDILACTONE A] | > 100 | > 100 | > 100
C[C@H]1C(=O)O[C@@H]2[C@H]1O[C@]1(C)[C@H]2[C@H]2[C@](C)(CC[C@]34C[C@]56OC(=O)C[C@H]5OC(C)(C)[C@@H]6C[C@H](O)[C@H]3C(=O)[C@@]2(O)O4)[C@@H]1O [SCHISANDILACTONE B] | > 100 | > 100 | > 100
C[C@H]1C(=O)O[C@@H]2[C@H]1O[C@@]1(C)C(=O)[C@@]3(C)CC[C@]45C[C@]67OC(=O)C[C@H]6OC(C)(C)[C@@H]7C[C@H](O)[C@H]4C(=O)[C@@](O)(O5)[C@H]3[C@@]21O [SCHISANDILACTONE C] | > 100 | > 100 | > 100
C[C@H]1C(=O)O[C@@H]2[C@H]1O[C@@]1(C)C(=O)[C@@]3(C)CC[C@]45C[C@]67OC(=O)C[C@H]6OC(C)(C)[C@@H]7C[C@@H](O)[C@H]4C(=O)[C@@](O)(O5)[C@H]3[C@@]21O [SCHISANDILACTONE D] | > 100 | > 100 | > 100
CC1=C[C@@H]([C@@H]2[C@H]3[C@](C)(C(=O)C[C@]45C[C@]67OC(=O)C[C@H]6O[C@@](C)(CO)[C@@H]7CC[C@@H]4[C@@H](O)[C@@]3(O)O5)C(=O)[C@]2(C)O)OC1=O [SCHISANDILACTONE E] | > 100 | > 100 | > 100
CC1=C[C@@H]([C@]2(O)[C@H]3[C@](C)(CC[C@]45C[C@]67OC(=O)C[C@H]6OC(C)(C)[C@@H]7C[C@@H](O)[C@H]4C(=O)[C@@]3(O)O5)C(=O)[C@]2(C)O)OC1=O [SCHISANDILACTONE F] | > 100 | > 100 | > 100
C[C@@H]1C(=O)O[C@H]2[C@@H]1O[C@]13O[C@@]4(CC(=O)[C@]5(C)C(=O)[C@](C)(O)[C@H]2[C@@H]51)C[C@]12OC(=O)C[C@H]1O[C@@](C)(CO)[C@@H]2CC[C@H]4[C@H]3O [SCHISANDILACTONE G] | > 100 | > 100 | > 100
C[C@@H]1C(=O)O[C@H]2[C@@H]1O[C@]13O[C@@]4(CC(=O)[C@]5(C)C(=O)[C@](C)(O)[C@@]2(O)[C@@H]51)C[C@]12OC(=O)C[C@H]1O[C@@](C)(CO)[C@@H]2CC[C@@H]4[C@H]3O [SCHISANDILACTONE H] | > 100 | > 100 | > 100
C[C@@H]1C(=O)O[C@H]2[C@@H]1O[C@]13O[C@@]4(CC[C@]5(C)C(=O)[C@](C)(O)[C@H]2[C@H]15)C[C@]12OC(=O)C[C@H]1O[C@@](C)(CO)[C@@H]2CC[C@H]4C3=O [SCHISANDILACTONE I] | > 100 | > 100 | > 100
C[C@@H]1C(=O)O[C@H]2[C@@H]1O[C@]13O[C@@]4(CC[C@]5(C)C(=O)[C@](C)(O)[C@@]2(O)[C@H]15)C[C@]12OC(=O)C[C@H]1O[C@@](C)(CO)[C@@H]2C[C@@H]1O[C@@]14C3=O [SCHISANDILACTONE J] | > 100 | > 100 | > 100
